Assay results from ChEMBL document CHEMBL3352666, “Human Toll-like receptor 8-selective agonistic activities in 1-alkyl-1H-benzimidazol-2-amines” (J Med Chem, 2014).
Calls of active or inactive are those of the source.

Columns and labels:
Assay type in all cases: cell-based
[1] = biological target: Toll-like receptor 5 (Homo sapiens) (UniProt O60602); assay: Agonist activity at human TLR5 stably expressed in HEK293 cells co-expressing secreted alkaline phosphatase assessed as NF-kappaB induction by liquid handler-assisted reporter gene assay
Procedure, shortened: (§1)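 HEK293 reporter cells stably co-transfected with the respective human TLR or NOD receptor plus NF-κB/AP-1-driven secreted alkaline phosphatase, kept in selection medium. About 10^5 cells/ml were incubated with graded concentrations of test compound in 384-well format. Supernatant sAP was read colorimetrically at 620 nm with an alkaline phosphatase-specific chromogen in detection medium.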

[2] = biological target: Toll-like receptor 3 (Homo sapiens) (UniProt O15455); assay: Agonist activity at human TLR3 stably expressed in HEK293 cells co-expressing secreted alkaline phosphatase assessed as NF-kappaB induction by liquid handler-assisted reporter gene assay; procedure, shortened: as §1
[3] = biological target: T1, Nucleotide-binding oligomerization domain-containing protein 1 (Homo sapiens) (UniProt Q9Y239); assay: Agonist activity at human NOD1 stably expressed in HEK293 cells co-expressing secreted alkaline phosphatase assessed as NF-kappaB induction by liquid handler-assisted reporter gene assay; procedure, shortened: as §1
T1 sequence (whole entry): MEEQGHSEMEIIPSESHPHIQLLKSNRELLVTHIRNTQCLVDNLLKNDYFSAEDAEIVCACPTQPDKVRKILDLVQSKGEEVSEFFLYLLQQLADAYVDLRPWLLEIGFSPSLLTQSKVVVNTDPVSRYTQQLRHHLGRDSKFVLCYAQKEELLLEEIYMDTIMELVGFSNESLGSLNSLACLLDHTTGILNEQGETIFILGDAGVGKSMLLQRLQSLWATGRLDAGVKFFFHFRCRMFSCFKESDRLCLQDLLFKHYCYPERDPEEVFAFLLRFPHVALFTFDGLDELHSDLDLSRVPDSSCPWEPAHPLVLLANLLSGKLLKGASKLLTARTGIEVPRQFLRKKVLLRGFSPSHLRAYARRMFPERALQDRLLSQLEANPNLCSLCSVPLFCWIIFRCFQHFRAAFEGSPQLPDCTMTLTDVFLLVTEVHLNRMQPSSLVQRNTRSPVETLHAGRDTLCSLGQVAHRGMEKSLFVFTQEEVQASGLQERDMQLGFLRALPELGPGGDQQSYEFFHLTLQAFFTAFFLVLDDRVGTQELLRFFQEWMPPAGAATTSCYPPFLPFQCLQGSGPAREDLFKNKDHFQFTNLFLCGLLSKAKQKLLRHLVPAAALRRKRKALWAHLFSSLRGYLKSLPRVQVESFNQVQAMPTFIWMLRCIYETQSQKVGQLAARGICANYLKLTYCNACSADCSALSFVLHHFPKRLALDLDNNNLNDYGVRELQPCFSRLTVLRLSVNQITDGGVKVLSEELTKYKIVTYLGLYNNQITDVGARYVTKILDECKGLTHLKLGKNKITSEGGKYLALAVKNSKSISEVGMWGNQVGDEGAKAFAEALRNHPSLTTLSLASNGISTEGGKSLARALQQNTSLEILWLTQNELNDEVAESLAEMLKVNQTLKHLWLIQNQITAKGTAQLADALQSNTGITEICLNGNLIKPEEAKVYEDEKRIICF

[4] = biological target: Nucleotide-binding oligomerization domain-containing protein 2 (Homo sapiens, UniProt Q9HC29); assay: Agonist activity at human NOD2 stably expressed in HEK293 cells co-expressing secreted alkaline phosphatase assessed as NF-kappaB induction by liquid handler-assisted reporter gene assay; procedure, shortened: as §1
[5] = biological target: Toll-like receptor 2 (Homo sapiens) (UniProt O60603); assay: Agonist activity at human TLR2 stably expressed in HEK293 cells co-expressing secreted alkaline phosphatase assessed as NF-kappaB induction by liquid handler-assisted reporter gene assay; procedure, shortened: as §1
[6] = biological target: T2, Toll-like receptor 9 (Homo sapiens) (UniProt Q9NR96); assay: Agonist activity at human TLR9 stably expressed in HEK293 cells co-expressing secreted alkaline phosphatase assessed as NF-kappaB induction by liquid handler-assisted reporter gene assay; procedure, shortened: as §1
T2 sequence (whole entry): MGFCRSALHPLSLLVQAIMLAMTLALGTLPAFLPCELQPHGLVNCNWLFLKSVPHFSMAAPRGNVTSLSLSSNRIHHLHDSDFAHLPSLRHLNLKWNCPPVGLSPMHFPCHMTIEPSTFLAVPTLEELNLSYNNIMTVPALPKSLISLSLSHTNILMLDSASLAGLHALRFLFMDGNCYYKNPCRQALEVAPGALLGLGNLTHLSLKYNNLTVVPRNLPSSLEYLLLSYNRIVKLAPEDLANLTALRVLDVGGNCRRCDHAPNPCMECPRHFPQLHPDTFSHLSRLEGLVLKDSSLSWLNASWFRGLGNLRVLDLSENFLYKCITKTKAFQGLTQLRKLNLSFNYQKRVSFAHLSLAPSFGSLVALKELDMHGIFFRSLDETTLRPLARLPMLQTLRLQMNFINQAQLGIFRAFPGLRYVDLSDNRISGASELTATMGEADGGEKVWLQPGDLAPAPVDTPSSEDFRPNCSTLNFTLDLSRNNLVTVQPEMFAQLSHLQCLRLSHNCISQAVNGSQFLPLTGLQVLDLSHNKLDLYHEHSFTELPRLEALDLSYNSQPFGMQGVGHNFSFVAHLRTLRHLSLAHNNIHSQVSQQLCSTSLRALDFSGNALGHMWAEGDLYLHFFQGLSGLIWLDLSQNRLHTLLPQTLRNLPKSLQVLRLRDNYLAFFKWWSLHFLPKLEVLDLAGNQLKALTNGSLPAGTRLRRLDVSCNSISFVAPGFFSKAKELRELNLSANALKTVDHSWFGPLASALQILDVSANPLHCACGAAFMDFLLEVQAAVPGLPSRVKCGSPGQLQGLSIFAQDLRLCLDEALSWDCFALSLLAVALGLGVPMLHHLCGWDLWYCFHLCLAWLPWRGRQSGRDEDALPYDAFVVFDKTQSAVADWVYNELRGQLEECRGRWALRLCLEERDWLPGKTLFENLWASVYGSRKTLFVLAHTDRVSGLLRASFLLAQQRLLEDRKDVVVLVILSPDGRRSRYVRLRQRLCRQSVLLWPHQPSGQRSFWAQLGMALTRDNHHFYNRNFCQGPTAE

[7] = biological target: T3, Toll-like receptor 7 (Homo sapiens) (UniProt Q9NYK1); assay: Agonist activity at human TLR7 stably expressed in HEK293 cells co-expressing secreted alkaline phosphatase assessed as NF-kappaB induction by liquid handler-assisted reporter gene assay; procedure, shortened: as §1
T3 sequence (whole entry): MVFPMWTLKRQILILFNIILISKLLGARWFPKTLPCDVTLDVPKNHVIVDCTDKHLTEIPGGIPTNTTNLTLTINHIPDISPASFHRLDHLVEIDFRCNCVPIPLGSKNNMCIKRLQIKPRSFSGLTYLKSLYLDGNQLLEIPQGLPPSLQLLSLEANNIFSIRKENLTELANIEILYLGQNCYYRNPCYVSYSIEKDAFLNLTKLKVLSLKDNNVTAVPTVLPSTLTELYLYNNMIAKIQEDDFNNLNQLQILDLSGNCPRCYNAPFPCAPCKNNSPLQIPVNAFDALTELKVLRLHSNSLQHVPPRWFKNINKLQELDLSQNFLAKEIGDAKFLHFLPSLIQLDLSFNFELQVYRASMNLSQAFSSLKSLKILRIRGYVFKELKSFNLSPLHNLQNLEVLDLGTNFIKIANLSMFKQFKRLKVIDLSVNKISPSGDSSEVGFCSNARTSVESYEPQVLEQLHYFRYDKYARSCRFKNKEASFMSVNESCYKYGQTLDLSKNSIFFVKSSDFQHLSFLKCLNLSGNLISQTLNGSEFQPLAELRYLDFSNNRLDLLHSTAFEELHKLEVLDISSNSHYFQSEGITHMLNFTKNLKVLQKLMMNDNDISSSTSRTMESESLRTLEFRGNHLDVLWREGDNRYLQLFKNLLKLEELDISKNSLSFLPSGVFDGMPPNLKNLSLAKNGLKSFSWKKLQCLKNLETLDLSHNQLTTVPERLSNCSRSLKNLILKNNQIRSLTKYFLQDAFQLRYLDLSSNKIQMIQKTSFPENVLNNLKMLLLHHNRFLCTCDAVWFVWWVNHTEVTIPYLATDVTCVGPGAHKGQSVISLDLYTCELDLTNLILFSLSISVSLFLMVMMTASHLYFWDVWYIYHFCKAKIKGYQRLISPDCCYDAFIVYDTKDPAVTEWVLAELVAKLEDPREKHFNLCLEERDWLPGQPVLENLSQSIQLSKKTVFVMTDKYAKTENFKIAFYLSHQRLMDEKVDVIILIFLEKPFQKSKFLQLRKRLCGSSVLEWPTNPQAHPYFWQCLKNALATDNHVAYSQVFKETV

[8] = biological target: Toll-like receptor 4 (Homo sapiens) (UniProt O00206); assay: Agonist activity at human TLR4 stably expressed in HEK293 cells co-expressing secreted alkaline phosphatase assessed as NF-kappaB induction by liquid handler-assisted reporter gene assay; procedure, shortened: as §1

Measured: Activity

Chain of Toll-like receptor 5 (Homo sapiens) (O60602 whole entry): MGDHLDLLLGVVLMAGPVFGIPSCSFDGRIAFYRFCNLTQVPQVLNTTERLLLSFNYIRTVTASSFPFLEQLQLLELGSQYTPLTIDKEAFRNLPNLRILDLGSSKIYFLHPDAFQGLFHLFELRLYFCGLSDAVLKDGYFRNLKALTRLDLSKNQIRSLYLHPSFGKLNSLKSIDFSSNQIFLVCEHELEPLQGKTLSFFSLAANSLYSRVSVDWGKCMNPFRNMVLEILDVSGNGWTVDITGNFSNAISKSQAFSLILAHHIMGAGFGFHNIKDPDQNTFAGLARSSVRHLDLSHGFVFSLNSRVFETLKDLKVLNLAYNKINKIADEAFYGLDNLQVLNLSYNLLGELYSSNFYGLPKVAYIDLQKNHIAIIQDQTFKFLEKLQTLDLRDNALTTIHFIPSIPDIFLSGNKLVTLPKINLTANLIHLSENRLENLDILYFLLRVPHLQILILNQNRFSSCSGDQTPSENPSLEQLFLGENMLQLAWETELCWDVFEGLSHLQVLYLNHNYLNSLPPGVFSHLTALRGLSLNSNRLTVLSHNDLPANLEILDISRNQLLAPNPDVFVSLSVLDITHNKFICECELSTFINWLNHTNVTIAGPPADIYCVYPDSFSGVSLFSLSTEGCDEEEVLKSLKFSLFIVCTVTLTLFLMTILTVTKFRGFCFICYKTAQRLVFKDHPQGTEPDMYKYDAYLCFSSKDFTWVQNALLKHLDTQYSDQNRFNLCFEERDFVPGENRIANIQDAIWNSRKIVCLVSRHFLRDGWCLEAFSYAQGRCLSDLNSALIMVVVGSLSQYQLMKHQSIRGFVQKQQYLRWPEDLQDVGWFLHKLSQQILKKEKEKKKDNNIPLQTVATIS
Chain of Nucleotide-binding oligomerization domain-containing protein 2 (Q9HC29 whole entry, the tested form may be a part): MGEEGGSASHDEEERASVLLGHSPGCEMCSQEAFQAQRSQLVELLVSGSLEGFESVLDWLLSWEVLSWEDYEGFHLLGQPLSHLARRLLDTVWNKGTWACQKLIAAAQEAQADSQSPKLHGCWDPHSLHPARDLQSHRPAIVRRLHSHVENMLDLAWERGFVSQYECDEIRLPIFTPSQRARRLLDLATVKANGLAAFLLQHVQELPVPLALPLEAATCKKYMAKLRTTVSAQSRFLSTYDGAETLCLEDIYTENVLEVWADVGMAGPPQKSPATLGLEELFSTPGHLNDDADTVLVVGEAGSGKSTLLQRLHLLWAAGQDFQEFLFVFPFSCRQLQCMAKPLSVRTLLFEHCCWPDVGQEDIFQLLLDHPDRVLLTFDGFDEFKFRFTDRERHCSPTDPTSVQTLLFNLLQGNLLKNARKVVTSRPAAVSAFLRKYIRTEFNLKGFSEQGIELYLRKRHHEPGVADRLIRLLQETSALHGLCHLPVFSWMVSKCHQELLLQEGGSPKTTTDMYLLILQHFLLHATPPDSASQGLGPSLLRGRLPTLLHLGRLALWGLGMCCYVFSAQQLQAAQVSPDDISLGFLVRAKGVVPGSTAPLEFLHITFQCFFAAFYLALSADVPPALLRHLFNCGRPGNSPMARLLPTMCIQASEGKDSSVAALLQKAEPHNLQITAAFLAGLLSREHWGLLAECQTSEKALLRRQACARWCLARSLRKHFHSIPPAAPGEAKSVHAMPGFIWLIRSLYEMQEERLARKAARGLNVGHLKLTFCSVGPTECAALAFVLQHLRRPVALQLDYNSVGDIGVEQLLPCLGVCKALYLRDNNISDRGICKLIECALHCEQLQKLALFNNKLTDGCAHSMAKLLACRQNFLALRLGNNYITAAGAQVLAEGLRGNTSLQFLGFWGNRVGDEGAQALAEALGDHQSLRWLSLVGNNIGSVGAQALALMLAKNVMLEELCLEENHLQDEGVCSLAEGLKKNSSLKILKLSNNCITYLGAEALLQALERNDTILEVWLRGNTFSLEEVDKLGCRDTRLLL
Chain of Toll-like receptor 2 (Homo sapiens) (O60603 whole entry): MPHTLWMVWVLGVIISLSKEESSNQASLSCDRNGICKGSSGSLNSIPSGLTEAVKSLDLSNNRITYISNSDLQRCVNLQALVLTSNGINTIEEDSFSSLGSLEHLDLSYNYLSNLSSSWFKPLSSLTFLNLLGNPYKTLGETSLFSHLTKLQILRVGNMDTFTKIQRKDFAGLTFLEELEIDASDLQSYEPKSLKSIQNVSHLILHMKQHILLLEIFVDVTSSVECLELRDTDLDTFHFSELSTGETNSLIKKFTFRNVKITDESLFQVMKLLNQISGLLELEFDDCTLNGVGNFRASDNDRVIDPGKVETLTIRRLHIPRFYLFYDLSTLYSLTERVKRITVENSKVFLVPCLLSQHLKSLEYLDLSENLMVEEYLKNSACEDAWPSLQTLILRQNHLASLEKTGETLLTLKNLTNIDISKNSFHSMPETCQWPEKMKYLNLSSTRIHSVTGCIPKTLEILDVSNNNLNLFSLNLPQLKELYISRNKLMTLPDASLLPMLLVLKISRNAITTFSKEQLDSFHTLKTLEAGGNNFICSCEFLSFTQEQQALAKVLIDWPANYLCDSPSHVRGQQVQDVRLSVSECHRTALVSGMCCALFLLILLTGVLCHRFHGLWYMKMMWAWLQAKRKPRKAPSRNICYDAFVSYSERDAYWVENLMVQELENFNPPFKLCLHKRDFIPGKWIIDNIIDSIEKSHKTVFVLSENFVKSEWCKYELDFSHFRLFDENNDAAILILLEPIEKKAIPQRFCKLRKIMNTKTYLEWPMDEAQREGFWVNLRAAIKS
Chain of Toll-like receptor 4 (Homo sapiens) (O00206 whole entry): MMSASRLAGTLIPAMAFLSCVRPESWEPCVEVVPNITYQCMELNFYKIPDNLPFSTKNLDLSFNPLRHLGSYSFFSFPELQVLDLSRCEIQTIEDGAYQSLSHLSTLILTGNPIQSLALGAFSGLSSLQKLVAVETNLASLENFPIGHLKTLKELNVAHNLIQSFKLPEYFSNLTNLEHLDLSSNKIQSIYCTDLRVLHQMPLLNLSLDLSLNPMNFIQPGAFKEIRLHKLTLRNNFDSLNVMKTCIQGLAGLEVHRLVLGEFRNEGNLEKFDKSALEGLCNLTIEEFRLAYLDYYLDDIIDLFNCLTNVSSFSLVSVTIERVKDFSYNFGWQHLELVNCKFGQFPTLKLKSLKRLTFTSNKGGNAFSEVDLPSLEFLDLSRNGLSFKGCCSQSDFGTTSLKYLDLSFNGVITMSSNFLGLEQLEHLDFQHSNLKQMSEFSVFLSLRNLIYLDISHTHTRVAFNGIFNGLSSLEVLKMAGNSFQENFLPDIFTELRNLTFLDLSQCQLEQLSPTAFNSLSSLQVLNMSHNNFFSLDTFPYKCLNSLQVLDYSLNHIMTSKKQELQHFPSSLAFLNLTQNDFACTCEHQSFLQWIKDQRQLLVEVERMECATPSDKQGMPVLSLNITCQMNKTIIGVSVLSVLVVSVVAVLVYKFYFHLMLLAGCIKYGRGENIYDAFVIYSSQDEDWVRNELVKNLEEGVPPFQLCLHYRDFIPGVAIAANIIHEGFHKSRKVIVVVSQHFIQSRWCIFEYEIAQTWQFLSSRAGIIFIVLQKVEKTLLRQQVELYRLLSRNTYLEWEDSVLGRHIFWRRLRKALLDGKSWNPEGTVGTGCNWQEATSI
Chain of Toll-like receptor 3 (Homo sapiens) (O15455 whole entry, the tested form may be a part): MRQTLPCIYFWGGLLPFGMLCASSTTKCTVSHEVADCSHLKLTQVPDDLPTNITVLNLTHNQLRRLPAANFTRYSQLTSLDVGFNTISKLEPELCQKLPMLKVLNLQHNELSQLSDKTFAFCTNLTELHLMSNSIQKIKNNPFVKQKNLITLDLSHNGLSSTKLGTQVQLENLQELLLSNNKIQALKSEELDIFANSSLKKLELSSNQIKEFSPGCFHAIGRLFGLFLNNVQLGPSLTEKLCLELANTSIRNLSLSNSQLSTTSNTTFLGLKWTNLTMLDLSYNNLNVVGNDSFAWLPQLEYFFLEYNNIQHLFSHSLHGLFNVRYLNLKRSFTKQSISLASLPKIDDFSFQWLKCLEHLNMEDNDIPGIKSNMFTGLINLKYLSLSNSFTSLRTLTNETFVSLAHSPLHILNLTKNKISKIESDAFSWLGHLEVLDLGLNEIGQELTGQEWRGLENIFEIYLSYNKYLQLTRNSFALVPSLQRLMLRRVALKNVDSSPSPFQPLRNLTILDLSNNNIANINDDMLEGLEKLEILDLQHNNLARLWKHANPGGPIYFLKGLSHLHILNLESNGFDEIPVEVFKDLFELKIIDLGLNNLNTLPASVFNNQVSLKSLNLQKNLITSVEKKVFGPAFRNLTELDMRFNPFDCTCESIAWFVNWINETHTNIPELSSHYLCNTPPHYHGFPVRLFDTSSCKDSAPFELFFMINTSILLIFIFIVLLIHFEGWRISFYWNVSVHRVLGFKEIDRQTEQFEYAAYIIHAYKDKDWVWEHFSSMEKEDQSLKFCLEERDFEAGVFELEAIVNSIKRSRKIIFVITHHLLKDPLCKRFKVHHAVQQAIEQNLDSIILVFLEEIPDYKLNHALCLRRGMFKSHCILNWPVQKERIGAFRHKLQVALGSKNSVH

CCCCCn1c(N)nc2c(CC)cccc21
inactive: all assays above

CCCCCn1c(N)nc2c(OC)cccc21
inactive: all assays above

CCCCCCn1c(N)nc2ccccc21
inactive: all assays above

CCCCCn1c(N)nc2c(O)cccc21
inactive: all assays above

CCCCCn1c(N)nc2c(N)cccc21
inactive: all assays above

CCCCCn1c(N)nc2c3ccccc3ccc21
inactive: all assays above

CCCCn1c(N)nc2ccccc21
inactive: all assays above

CCCCCn1c(N)nc2ccc(C)cc21
inactive: all assays above

CCCCCn1c(N)nc2cc(C)ccc21
inactive: all assays above

CCCCCn1c(N)nc2c(N(C)C)cccc21
inactive: all assays above

CCCCCn1c(N)nc2cccc(C)c21
inactive: all assays above

CCCCCn1c(N)nc2ccccc21
inactive: all assays above
